A selection: hits, their analogues and other compounds. The true share with any hit is near 3.9%.
SR-BI uptake up: enhances SR-BI lipid uptake from DiI-HDL; CHO ldlA[mSR-BI] cells, DiI-HDL uptake fluorescence, 3 h; 100 = double the neutral-control signal; activation, % at 12.5 µM; 0.096% of 320,000 active;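 active = mean replicate activation of at least 60% and every replicate at or above 60%; inconclusive = mean or all-replicate condition met, but not both; inactive = mean below 60% and not all replicates reaching 60%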;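 also: 0% = median plate neutral-control signal and 100% = twice that signal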
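System: CHO ldlA[mSR-BI] cells / Medium: HEPES-buffered (25 mM, pH 7.4) F12 plus 0.5% BSA / Probe or stimulus: labelled HDL, 10 µg/mL / Doses: single compound concentration, delivered by pin transfer / Schedule: 3 h, 37 °C / Measured by: DiI fluorescence, bottom read / Measure: cell-associated DiI fluorescence as measure of HDL uptake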
SR-BI DiI inh: inhibitors of mouse SR-BI mediated HDL lipid uptake. ldlA[mSR-BI] CHO cells, DiI-HDL uptake fluorescence, 3 h. inhibition, % at 12.5 µM. 0.96% of 320,000 active;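 active = mean replicate inhibition of at least 70% and a set share of replicates each scoring 70 or more; inconclusive = meets just one of the two criteria; inactive = fails both criteria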;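 also: 0% = median of neutral control wells and 100% = median of positive control wells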
FXN GAA850 act: frataxin GAA850 promoter activation; 0.56% of 360,000 active; HEK293 lucGAA850 FXN promoter luciferase reporter, 24 h; percent of 10 µM SAHA response; activation, % at 6 µM;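 active = activation above the average of all compounds screened plus 3 SD, cutoff fixed separately per campaign, cut at about 7.5% in these data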;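 also: 0% = DMSO wells and 100% = 10 µM SAHA wells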
HIF activator: HIF pathway transcriptional activation. U2OS HRE-luciferase reporter, luminescence; normalized: DMSO 0%, desferrioxamine 100%. activation, % at 7.5 µM (by protocol). 0.32% of 300,000 active. AID 1910;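 active = mean activation of at least 10% of the iron chelator positive control signal, with at least half of replicates also reaching 10%; inconclusive = mean and replicate majority disagree about reaching 10%; inactive = mean and most replicates under 10%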
AHR act: activates the human aryl hydrocarbon receptor; AHR-responsive luciferase reporter cells, luminescence; activation, % at 5 µM; 2.5% of 320,000 active; AID 2796; in the data active = activation above about 47%;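 also: 0% = vehicle wells and 100% = reference agonist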
ABCB6 inh MLPCN: blocks the human ABCB6 transporter; Q9NP58; K562-ABCB6 porphyrin accumulation, flow cytometry, 1 h; stronger effect = lower value; fluorescence ratio to DMSO, % at 10 µM; 0.19% of 360,000 active;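 active = fluorescence ratio to DMSO below 75%, the collection mean minus 3 SD; inconclusive = too few cells collected in the well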;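 also: signal is porphyrin accumulated inside mitochondria; 100% equals median channel fluorescence of DMSO control wells; lower ratio means ABCB6 inhibition with less porphyrin fluorescence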
Target sequence (Q9NP58 whole entry, looked up): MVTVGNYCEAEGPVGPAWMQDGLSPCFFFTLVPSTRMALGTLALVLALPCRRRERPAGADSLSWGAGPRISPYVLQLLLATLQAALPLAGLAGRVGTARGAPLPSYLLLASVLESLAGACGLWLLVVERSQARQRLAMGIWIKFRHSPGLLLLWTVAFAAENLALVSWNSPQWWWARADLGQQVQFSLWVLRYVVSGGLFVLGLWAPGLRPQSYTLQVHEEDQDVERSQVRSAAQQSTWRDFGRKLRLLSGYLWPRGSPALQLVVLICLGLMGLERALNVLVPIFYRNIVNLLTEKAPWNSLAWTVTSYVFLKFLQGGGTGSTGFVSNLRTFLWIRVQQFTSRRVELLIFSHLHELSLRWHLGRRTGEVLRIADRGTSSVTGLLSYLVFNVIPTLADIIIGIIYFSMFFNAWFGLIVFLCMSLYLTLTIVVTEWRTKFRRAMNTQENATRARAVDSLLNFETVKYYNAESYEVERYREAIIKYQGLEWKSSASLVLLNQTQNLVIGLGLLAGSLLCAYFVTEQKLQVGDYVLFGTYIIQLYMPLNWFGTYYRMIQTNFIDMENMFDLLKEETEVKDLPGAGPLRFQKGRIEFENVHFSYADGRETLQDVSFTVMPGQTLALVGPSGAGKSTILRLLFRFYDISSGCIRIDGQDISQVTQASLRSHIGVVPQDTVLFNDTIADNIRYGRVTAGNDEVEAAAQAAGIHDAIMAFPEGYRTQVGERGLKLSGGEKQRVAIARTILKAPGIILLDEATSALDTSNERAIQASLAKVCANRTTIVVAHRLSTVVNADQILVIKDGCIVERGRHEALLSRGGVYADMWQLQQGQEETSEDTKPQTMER
DiI quencher: counter-screen for SR-BI lipid transfer inhibitors: DiI fluorescence quenchers; cell-free DiI-HDL fluorescence quenching, 30 min; 20% of 470 active; AC50, µM (top dose mostly 35 µM), for the others: top-dose activity change, negative = quenching; shares compounds with SR-BI DiI inh; AID 540326;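 active = quenching, a falling signal, with AC50 below a set limit tied to the top valid dose, actives reach about 32 µM in these data; inconclusive = no clear call, values can overlap the other calls; inactive = rising signal, and the rest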
GAA30 FXN cntr: counter-screen for GAA850 frataxin promoter activators: GAA30 promoter activation; shares compounds with FXN GAA850 act; HEK293 lucGAA30 FXN promoter luciferase, 24 h; DMSO = 0%, 5 µM ipriflavone = 100%; activation, % at 6 µM; 66% of 1,900 active; AID 588350;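 active = mean activation above the mean of solvent-only control wells plus 3 SD, cut at about 22% in these data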;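 also: counterscreen of GAA850 promoter hits where activity marks nonselective or luminescence artifacts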
FXN GAA850 conf: GAA850 FXN promoter activation confirmation; shares compounds with FXN GAA850 act; HEK293 lucGAA850 FXN promoter luciferase reporter, 24 h; 100% = activation by SAHA; activation, % at 6 µM; 86% of 1,900 active;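 active = mean activation above a set limit taken from the primary screen, cut at about 8% in these data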;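 also: 0% = DMSO wells and 100% = 10 µM SAHA wells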
* hit, by the source's call; ? = inconclusive; nt = no result given.

SMILES | SR-BI uptake up | SR-BI DiI inh | FXN GAA850 act | HIF activator | AHR act | ABCB6 inh MLPCN | GAA30 FXN cntr | FXN GAA850 conf | others
COc1ccc(-c2csc(NCCc3nc4cc(Cl)c(N5CCCCC5)cc4n3CCOCCO)n2)cc1 | -83 | 83* | -2 | 0 | 11 | 100 | nt | nt | DiI quencher=13µM*
O=C1C(=Cc2ccco2)CCC1=Cc1ccco1 | 17 | -17 | 3 | nt | nt | 105 | nt | nt
O=C(NCCc1ccccc1)c1coc(=O)c(Br)c1 | 8 | -8 | 8.0* | 4 | nt | 102 | -2 | 21*
COc1ccc(Oc2cc(Cl)nc(N)n2)cc1 | 23 | -23 | 0 | 1 | -1 | 103 | nt | nt
Cn1cc(C(CC(=O)O)C(=O)O)c2ccccc21 (centres undefined) | -7 | 7 | 1 | 0 | 19 | 98 | nt | nt
CC(C)NC(=O)CN1C(=O)C(C)(C)Oc2ccc(C(=O)NC3CCCCC3)cc21 | 12 | -12 | 0 | 0 | 3 | 89 | nt | nt
CCOC(=O)c1ccccc1NC(=O)c1cc(S(=O)(=O)N2CCOCC2)ccc1F | -20 | 20 | 0 | -1 | -2 | 99 | nt | nt
CCOc1ccc(C2C(C#N)=C(N)N3C(=C2C#N)Sc2ccccc23)cc1 (centres undefined) | -11 | 11 | 0 | 1 | 11 | 104 | nt | nt
Cc1ccccc1NC(=O)N(CCc1nc2ccccc2[nH]1)Cc1ccccc1 | -96 | 96* | -5 | 0 | 2 | 97 | nt | nt | DiI quencher=6%
CCc1ccccc1NC(=O)c1cc(C2CC2)on1 | -17 | 17 | 2 | 2 | 0 | 101 | nt | nt
COc1ccc2oc(=Nc3ccccc3)c(-c3nc4ccccc4[nH]3)cc2c1 | -8 | 8 | 7.9* | 5 | 47 | 98 | 109* | 39*
COc1ccc(C(=O)Nc2ccc3c(c2)OCCO3)cc1[N+](=O)[O-] | -58 | 58 | 2 | 1 | -2 | 96 | nt | nt
COc1ccc2c(c1)OC[C@H]1[C@H]2N2C(=O)CN(CCc3c[nH]c4ccccc34)C(=O)[C@@]2(C)[C@H]1c1ccccc1 | -2 | -1 | 7.8* | nt | 8 | 98 | 22* | 18*
CCCCn1nc2cc(C(=O)NC3CCCc4ccccc43)ccc2c1OCC (centres undefined) | -80 | 80* | 0 | -1 | 7 | 96 | nt | nt | DiI quencher=-3%
Cc1cccc(NC(=O)NC2CCCCCCC2)c1 | 3 | -3 | 7.6* | nt | nt | 101 | 102* | 36*
COc1ccc([C@@H]2[C@@H]3C(=O)N(C(C)(C)C)C(=O)[C@@H]3[C@]3(C)C(=O)N(c4cccc(Br)c4)C(=O)N23)cc1 | 3 | -3 | 11* | 1 | 5 | 99 | 10 | 7
Nc1cc(=O)[nH]c(SCC(=O)Nc2cccc(S(=O)(=O)N3CCCCC3)c2)n1 | 14 | -14 | 2 | nt | 0 | 103 | nt | nt
COc1cc(-c2nnn(Cc3ccccc3C)n2)cc(OC)c1OC | -101 | 101* | 1 | -11 | 2 | 100 | nt | nt | DiI quencher=2%
Cc1ccc(NC(=O)c2c(Cl)nc3ccccn23)cc1 | -25 | 25 | 10* | 1 | 29 | 98 | 116* | 37*
COc1ccc(-c2nc(C#N)c(NCCc3ccccc3)o2)cc1OC | -72 | ? | 8.2* | 3 | 17 | 95 | 100* | 34*
O=C(CCS(=O)(=O)c1ccccc1)Nc1nc(-c2cccs2)cs1 | -36 | 36 | 8.8* | -1 | 15 | 95 | -9 | 9.8*
CCOC(=O)Nc1ccc2c(c1)C(=NNC(=S)NC)c1ccccc1-2 | nt | nt | 14* | nt | nt | 95 | 48* | 20*
O=C(Nc1ccc(C#Cc2ccccc2)cc1)C1CC1 | -31 | 31 | -3 | 2 | -4 | 100 | nt | nt
CCn1c2ccccc2c2cc(NC(=O)CSc3nnc(-c4cccc(OC)c4)n3N)ccc21 | -48 | 48 | 8.4* | 0 | 64* | 93 | 19 | 9.0*
O=C(O)CC(C(=O)Nc1cccc(C(F)(F)F)c1)C1CCCO1 (centres undefined) | 17 | -17 | 0 | 0 | 0 | 102 | nt | nt | DiI quencher=-3%
SMILES | SR-BI uptake up | SR-BI DiI inh | FXN GAA850 act | HIF activator | AHR act | ABCB6 inh MLPCN | GAA30 FXN cntr | FXN GAA850 conf | others
COc1cc(C)ccc1OCc1cc(C(=O)N2CCC(c3ccc(F)cc3)C2)no1 (centres undefined) | -6 | 6 | 8.9* | 4 | 17 | 97 | 117* | 35*
CC(C)CN1CCN(C(=O)COC(=O)c2ccc(S(C)(=O)=O)c([N+](=O)[O-])c2)CC1 | nt | nt | 9.7* | nt | nt | 107 | 70* | 15*
CCOC(=O)C1(C)CCCN1C(=O)c1ccc(F)c(Cl)c1 (centres undefined) | nt | nt | -1 | nt | nt | 100 | nt | nt
Cc1ccnc(NC(=O)CNC(=O)COc2ccccc2)c1 | 7 | -7 | 7.9* | 2 | 5 | 96 | 100* | 40*
COc1ccc(OCCOc2ccc(C)nc2[N+](=O)[O-])cc1 | -8 | 8 | 7.7* | 2 | -3 | 99 | 78* | 24*
COc1ccc(-c2cn3ccccc3n2)cc1OC | 19 | -19 | 7.9* | 2 | 61* | 99 | 146* | 44*
O=C(CN1CCCC1)Nc1c2c(cc3c1CCC3)CCC2 | -22 | 22 | 0 | 0 | -4 | 100 | nt | nt
O=C1/C(=C\c2ccc(O)c(O)c2)N=C2CCCCCN12 | 8 | -8 | 9.8* | 0 | 2 | 94 | 74* | 19*
CN1CCC2CC1c1cc(-c3ccc(C(F)(F)F)cc3)ccc12 (centres undefined) | 12 | -12 | -1 | nt | nt | 101 | nt | nt | DiI quencher=-5%
Cc1nc2ccc(NC(=O)c3cccc(C(F)(F)F)c3)cc2o1 | -52 | 52 | 0 | 2 | 11 | 99 | nt | nt
CCOc1ccc(NC(=O)CN2CCN(CC(=O)Nc3ccc(C(=O)OC)cc3)CC2)cc1 | -81 | 81* | 1 | 0 | 0 | 101 | nt | nt | DiI quencher=-1%
O=c1nc(N/N=C/c2c[nH]c3ccccc23)cn[nH]1 | nt | nt | 7.8* | 1 | 32 | 90 | 103* | 24*
N#Cc1ccccc1OCC(=O)NC(=O)NCc1ccccc1 | 11 | -11 | 1 | 1 | 9 | 97 | nt | nt
c1ccc(-c2ccc(-c3nc(-c4cccnc4)no3)cc2)cc1 | 7 | -7 | 8 | 1 | -9 | 100 | nt | nt
C[C@H]1c2cccc(O)c2C(O)=C2C(=O)[C@]3(O)C(O)=C(C(N)=O)C(=O)[C@@H](N(C)C)C3[C@@H](O)C21 (some centres undefined) | 19 | -19 | 16* | 0 | 0 | 94 | 18 | 5
COc1ccc(Nc2nc(N)nc(CSC(=S)N3CCOCC3)n2)cc1 | -30 | 30 | 7.6* | 2 | 27 | 93 | 83* | 32*
COC(=O)c1sccc1NC(=O)COc1ccccc1Cl | -33 | 33 | 7.9* | 2 | 6 | 97 | 81* | 29*

Screens: PubChem BioAssay, several laboratories
